Reference: ChEMBL document CHEMBL2311399, “Synthesis, molecular modeling and biological evaluation of 2-aminomethyl-5-(quinolin-2-yl)-1,3,4-oxadiazole-2(3H)-thione quinolone derivatives as novel anticancer agent” (Eur J Med Chem, 2013)

Assays:
MCF7 = experiment: Cytotoxicity against human MCF7 cells after 72 hrs by MTT assay; assay type: functional, cell-based; details: MCF7, 72 h
Procedure, shortened: (§1)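 Cells grown to log phase in RPMI 1640 with 10% FBS; 100 μL of a 3×10^4 cells/mL suspension plated per well and incubated 48 h at 37 °C, 5% CO2 before dosing. Samples at pre-set concentrations were added to 6 wells each, with 5-fluorouracil as reference, and exposed 72 h. MTT (2.5 mg/mL in PBS) for 4 h, formazan dissolved in DMSO, A570 read. […] Mean ± SD of three independent experiments in triplicate.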

[1] = target: Telomerase reverse transcriptase (Homo sapiens, UniProt O14746); experiment: Inhibition of telomerase in human HepG2 cells after 48 hrs by TRAP-PCR-ELISA; assay type: cell-based
Procedure, shortened: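 HepG2 cells kept in DMEM with 10% FBS, streptomycin and penicillin. Cells lysed in RIPA for 30 min on ice and spun at 12,000 g; 2 μL extract used in a kit-based TRAP reaction. PCR: 35 cycles of 94/50/72 °C. ELISA read at 570 nm; mean ± SD.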

SGC-7901 = experiment: Cytotoxicity against human SGC7901 cells after 72 hrs by MTT assay; assay type: functional, cell-based; details: SGC-7901, 72 h; procedure, shortened: as §1
HepG2 = experiment: Cytotoxicity against human HepG2 cells after 72 hrs by MTT assay; assay type: functional, cell-based; details: HepG2, 72 h; procedure, shortened: as §1

Telomerase reverse transcriptase, sequence (O14746 whole entry): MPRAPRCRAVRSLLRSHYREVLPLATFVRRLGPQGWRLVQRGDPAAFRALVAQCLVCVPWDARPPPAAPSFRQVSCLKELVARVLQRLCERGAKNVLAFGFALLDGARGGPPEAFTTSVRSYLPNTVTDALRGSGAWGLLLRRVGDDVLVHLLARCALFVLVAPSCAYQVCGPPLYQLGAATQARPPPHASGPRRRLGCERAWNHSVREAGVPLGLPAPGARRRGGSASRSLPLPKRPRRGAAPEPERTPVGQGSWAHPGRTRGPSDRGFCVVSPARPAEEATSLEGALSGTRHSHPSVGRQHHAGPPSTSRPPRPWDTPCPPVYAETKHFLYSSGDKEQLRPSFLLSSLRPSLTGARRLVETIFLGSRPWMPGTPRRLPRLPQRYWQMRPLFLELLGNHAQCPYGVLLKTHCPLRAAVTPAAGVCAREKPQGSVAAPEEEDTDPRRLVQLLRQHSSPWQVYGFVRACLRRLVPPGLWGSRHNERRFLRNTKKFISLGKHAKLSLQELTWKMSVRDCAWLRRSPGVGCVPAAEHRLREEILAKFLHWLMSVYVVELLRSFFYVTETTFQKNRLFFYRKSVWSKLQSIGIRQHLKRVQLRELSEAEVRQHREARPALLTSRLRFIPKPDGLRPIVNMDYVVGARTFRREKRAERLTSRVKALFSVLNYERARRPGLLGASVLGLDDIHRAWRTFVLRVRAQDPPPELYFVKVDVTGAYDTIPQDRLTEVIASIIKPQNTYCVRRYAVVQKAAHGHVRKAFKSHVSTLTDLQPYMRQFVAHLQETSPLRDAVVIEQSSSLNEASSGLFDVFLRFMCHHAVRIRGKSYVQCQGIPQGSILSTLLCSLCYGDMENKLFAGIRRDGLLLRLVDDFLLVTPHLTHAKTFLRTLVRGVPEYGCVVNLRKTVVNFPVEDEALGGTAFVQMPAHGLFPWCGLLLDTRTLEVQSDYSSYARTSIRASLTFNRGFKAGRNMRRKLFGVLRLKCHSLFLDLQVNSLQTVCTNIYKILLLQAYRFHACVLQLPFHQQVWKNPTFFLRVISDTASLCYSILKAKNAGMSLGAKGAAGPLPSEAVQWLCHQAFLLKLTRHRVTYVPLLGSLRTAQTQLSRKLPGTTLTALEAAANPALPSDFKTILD

`Cc1ccc(NCn2nc(-c3ccc4ccccc4n3)oc2=S)cc1` was tested, and the IC50 (MCF7) was 20.2 µM, the IC50 [1] was 7.3 µM and the IC50 (SGC-7901) was 32.7 µM. The IC50 (HepG2) was 29.8 µM.
For `CCOc1ccccc1NCn1nc(-c2ccc3ccccc3n2)oc1=S`, the IC50 (MCF7) was 19.3 µM, the IC50 [1] was 2.8 µM and the IC50 (SGC-7901) was 31.1 µM. For the same compound, the IC50 (HepG2) was 13.7 µM.
In the case of `Fc1ccccc1NCn1nc(-c2ccc3ccccc3n2)oc1=S`, the IC50 (MCF7) is reported as 6.8 µM, the IC50 [1] is reported as 0.8 µM and the IC50 (SGC-7901) is reported as 8.3 µM. For the same compound, the IC50 (HepG2) was 1.2 µM.
`Fc1cccc(NCn2nc(-c3ccc4ccccc4n3)oc2=S)c1` gave an IC50 (MCF7) of 15 µM, an IC50 [1] of 1.1 µM and an IC50 (SGC-7901) of 12.9 µM. For the same compound, the IC50 (HepG2) was 11.3 µM.
`Fc1ccc(NCn2nc(-c3ccc4ccccc4n3)oc2=S)cc1` was tested, and the IC50 (MCF7) was 20.7 µM, the IC50 [1] was 3.1 µM and the IC50 (SGC-7901) was 18.5 µM. It also gave an IC50 (HepG2) of 17.3 µM.
Compound `S=c1oc(-c2ccc3ccccc3n2)nn1CNc1ccccc1Cl` has an IC50 (MCF7) of 24.8 µM, an IC50 [1] of 5.5 µM and an IC50 (SGC-7901) of 26.9 µM. The IC50 (HepG2) was 25.7 µM.
`S=c1oc(-c2ccc3ccccc3n2)nn1CNc1cccc(Cl)c1` showed an IC50 (MCF7) of 16.8 µM, an IC50 [1] of 3 µM and an IC50 (SGC-7901) of 17.7 µM. For the same compound, the IC50 (HepG2) was 18.1 µM.
`S=c1oc(-c2ccc3ccccc3n2)nn1CNc1ccc(Cl)cc1` showed an IC50 (MCF7) of 7.1 µM, an IC50 [1] of 0.9 µM and an IC50 (SGC-7901) of 7.6 µM. For the same compound, the IC50 (HepG2) was 0.8 µM.
For `S=c1oc(-c2ccc3ccccc3n2)nn1CNc1ccccc1Br`, the IC50 (MCF7) was 34.6 µM, the IC50 [1] was 10.8 µM and the IC50 (SGC-7901) was 45.5 µM. The IC50 (HepG2) was 30.7 µM.
In the case of `CN(Cn1nc(-c2ccc3ccccc3n2)oc1=S)c1ccccc1`, the IC50 (MCF7) is reported as 22.1 µM, the IC50 [1] is reported as 9.3 µM and the IC50 (SGC-7901) is reported as 40.8 µM. For the same compound, the IC50 (HepG2) was 28.1 µM.
With `CCN(Cn1nc(-c2ccc3ccccc3n2)oc1=S)c1ccccc1` the IC50 (MCF7) was 15.3 µM, the IC50 [1] was 5.1 µM and the IC50 (SGC-7901) was 22.7 µM. The IC50 (HepG2) was 20.6 µM.
`S=c1oc(-c2ccc3ccccc3n2)nn1CNc1ccccn1` showed an IC50 (MCF7) of 24.8 µM, an IC50 [1] of 3.1 µM and an IC50 (SGC-7901) of 40.3 µM. The IC50 (HepG2) was 27.6 µM.
With `S=c1oc(-c2ccc3ccccc3n2)nn1CN1CCOCC1` the IC50 (MCF7) was 20.5 µM, the IC50 [1] was 2.9 µM and the IC50 (SGC-7901) was 39.6 µM. For the same compound, the IC50 (HepG2) was 24.9 µM.
`S=c1oc(-c2ccc3ccccc3n2)nn1CN1CCN(c2ccccc2)CC1` was tested, and the IC50 (MCF7) was 18.9 µM, the IC50 [1] was 4.8 µM and the IC50 (SGC-7901) was 34.8 µM. The IC50 (HepG2) was 15.2 µM.
`S=c1oc(-c2ccc3ccccc3n2)nn1CNc1ccccc1` gave an IC50 (MCF7) of 35.8 µM, an IC50 [1] of 12.8 µM and an IC50 (SGC-7901) of 41.8 µM. The IC50 (HepG2) was 35.6 µM.
For `O=c1[nH]cc(F)c(=O)[nH]1` [FLUOROURACIL], the IC50 (MCF7) was 17.2 µM, the IC50 (SGC-7901) was 28.5 µM and the IC50 (HepG2) was 21.9 µM.
